Data taken from ChEMBL document CHEMBL4689842, “EUbOPEN Chemogenomics Library wave 1” (2021).

System: U2OS
Test: Multiplex assay against U2OS
Type: toxicity, cell-based
Conditions: human
How it was run: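 On a CQ1 microscope at 37°C and 5% CO2, live cells were imaged after compound addition. They had been stained at seeding with Hoechst33342, BioTracker Green Microtubule Cytoskeleton Dye, MitoTracker Red and Annexin V Alexa Fluor 680. CellPathfinder machine-learning gating assigned cells to Hoechst high-intensity objects or normal cells, normal cells to healthy, pyknosed or fragmented nuclei, and pyknosed cells to mitotic or apoptotic. Tubulin, mitochondrial-mass and membrane-permeability phenotypes are per cents of healthy-nucleus cells.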

[1] = 12 h, 1 µM, compound concentration 1 uM, replicate 1
[2] = 12 h, 1 µM, compound concentration 1 uM, replicate 2
[3] = 12 h, 10 µM, compound concentration 10 uM, replicate 1
[4] = 12 h, 10 µM, compound concentration 10 uM, replicate 2
[5] = 24 h, 1 µM, compound concentration 1 uM, replicate 1
[6] = 24 h, 1 µM, compound concentration 1 uM, replicate 2
[7] = 24 h, 10 µM, compound concentration 10 uM, replicate 1
[8] = 24 h, 10 µM, compound concentration 10 uM, replicate 2
[9] = 48 h, 1 µM, compound concentration 1 uM, replicate 1
[10] = 48 h, 1 µM, compound concentration 1 uM, replicate 2
[11] = 48 h, 10 µM, compound concentration 10 uM, replicate 1
[12] = 48 h, 10 µM, compound concentration 10 uM, replicate 2

SMILES: O=c1cc(N2CCOCC2)oc2c(-c3cccc4c3sc3ccccc34)cccc12
- Population Apoptotic (%) [1]: 35%
- Population Fragmented Nuclei (%) [1]: 12%
- Population Healthy Nuclei (%) [1]: 76%
- Population Hoechst High Intensity Objects (%) [1]: 7%
- Population Membrane Permeable-Phenotype (%) [1]: 2%
- Population Mitochondria Different-Phenotype (%) [1]: 10%
- Population Mitotic Cells (%) [1]: 65%
- Population Normal (%) [1]: 92%
- Population Pyknosed Nuclei (%) [1]: 11%
- Population Tubulin-Different-Phenotype (%) [1]: 10%
- Total Cell Count [1]: 120
- Population Apoptotic (%) [2]: 100%
- Population Fragmented Nuclei (%) [2]: 15%
- Population Healthy Nuclei (%) [2]: 77%
- Population Hoechst High Intensity Objects (%) [2]: 10%
- Population Mitochondria Different-Phenotype (%) [2]: 6%
- Population Mitotic Cells (%) [2]: 0%
- Population Normal (%) [2]: 90%
- Population Pyknosed Nuclei (%) [2]: 6%
- Population Tubulin-Different-Phenotype (%) [2]: 14%
- Total Cell Count [2]: 79
- Population Apoptotic (%) [3]: 52%
- Population Fragmented Nuclei (%) [3]: 20%
- Population Healthy Nuclei (%) [3]: 47%
- Population Hoechst High Intensity Objects (%) [3]: 4%
- Population Membrane Permeable-Phenotype (%) [3]: 24%
- Population Mitochondria Different-Phenotype (%) [3]: 73%
- Population Mitotic Cells (%) [3]: 47%
- Population Normal (%) [3]: 95%
- Population Pyknosed Nuclei (%) [3]: 32%
- Population Tubulin-Different-Phenotype (%) [3]: 100%
- Total Cell Count [3]: 190
- Population Apoptotic (%) [4]: 31%
- Population Fragmented Nuclei (%) [4]: 19%
- Population Healthy Nuclei (%) [4]: 45%
- Population Hoechst High Intensity Objects (%) [4]: 16%
- Population Membrane Permeable-Phenotype (%) [4]: 23%
- Population Mitochondria Different-Phenotype (%) [4]: 90%
- Population Mitotic Cells (%) [4]: 68%
- Population Normal (%) [4]: 83%
- Population Pyknosed Nuclei (%) [4]: 34%
- Population Tubulin-Different-Phenotype (%) [4]: 95%
- Total Cell Count [4]: 70
- Population Apoptotic (%) [5]: 25%
- Population Fragmented Nuclei (%) [5]: 14%
- Population Healthy Nuclei (%) [5]: 74%
- Population Hoechst High Intensity Objects (%) [5]: 7%
- Population Membrane Permeable-Phenotype (%) [5]: 4%
- Population Mitochondria Different-Phenotype (%) [5]: 7%
- Population Mitotic Cells (%) [5]: 75%
- Population Normal (%) [5]: 92%
- Population Pyknosed Nuclei (%) [5]: 10%
- Population Tubulin-Different-Phenotype (%) [5]: 7%
- Total Cell Count [5]: 118
- Population Apoptotic (%) [6]: 60%
- Population Fragmented Nuclei (%) [6]: 11%
- Population Healthy Nuclei (%) [6]: 82%
- Population Hoechst High Intensity Objects (%) [6]: 6%
- Population Membrane Permeable-Phenotype (%) [6]: 9%
- Population Mitochondria Different-Phenotype (%) [6]: 9%
- Population Mitotic Cells (%) [6]: 40%
- Population Normal (%) [6]: 93%
- Population Pyknosed Nuclei (%) [6]: 6%
- Population Tubulin-Different-Phenotype (%) [6]: 15%
- Total Cell Count [6]: 86
- Population Apoptotic (%) [7]: 60%
- Population Fragmented Nuclei (%) [7]: 16%
- Population Healthy Nuclei (%) [7]: 27%
- Population Hoechst High Intensity Objects (%) [7]: 7%
- Population Membrane Permeable-Phenotype (%) [7]: 22%
- Population Mitochondria Different-Phenotype (%) [7]: 93%
- Population Mitotic Cells (%) [7]: 40%
- Population Normal (%) [7]: 92%
- Population Pyknosed Nuclei (%) [7]: 55%
- Population Tubulin-Different-Phenotype (%) [7]: 97%
- Total Cell Count [7]: 242
- Population Apoptotic (%) [8]: 66%
- Population Fragmented Nuclei (%) [8]: 14%
- Population Healthy Nuclei (%) [8]: 21%
- Population Hoechst High Intensity Objects (%) [8]: 6%
- Population Membrane Permeable-Phenotype (%) [8]: 50%
- Population Mitochondria Different-Phenotype (%) [8]: 70%
- Population Mitotic Cells (%) [8]: 33%
- Population Normal (%) [8]: 94%
- Population Pyknosed Nuclei (%) [8]: 63%
- Population Tubulin-Different-Phenotype (%) [8]: 70%
- Total Cell Count [8]: 86
- Population Apoptotic (%) [9]: 43%
- Population Fragmented Nuclei (%) [9]: 7%
- Population Hoechst High Intensity Objects (%) [9]: 5%
- Population Membrane Permeable-Phenotype (%) [9]: 3%
- Population Mitochondria Different-Phenotype (%) [9]: 8%
- Population Mitotic Cells (%) [9]: 56%
- Population Normal (%) [9]: 94%
- Population Pyknosed Nuclei (%) [9]: 18%
- Population Tubulin-Different-Phenotype (%) [9]: 9%
- Total Cell Count [9]: 127
- Population Apoptotic (%) [10]: 18%
- Population Fragmented Nuclei (%) [10]: 16%
- Population Healthy Nuclei (%) [10]: 73%
- Population Hoechst High Intensity Objects (%) [10]: 4%
- Population Membrane Permeable-Phenotype (%) [10]: 12%
- Population Mitochondria Different-Phenotype (%) [10]: 12%
- Population Mitotic Cells (%) [10]: 81%
- Population Normal (%) [10]: 95%
- Population Pyknosed Nuclei (%) [10]: 9%
- Population Tubulin-Different-Phenotype (%) [10]: 18%
- Total Cell Count [10]: 103
- Population Apoptotic (%) [11]: 81%
- Population Fragmented Nuclei (%) [11]: 30%
- Population Healthy Nuclei (%) [11]: 5%
- Population Hoechst High Intensity Objects (%) [11]: 13%
- Population Membrane Permeable-Phenotype (%) [11]: 55%
- Population Mitochondria Different-Phenotype (%) [11]: 88%
- Population Mitotic Cells (%) [11]: 19%
- Population Normal (%) [11]: 86%
- Population Pyknosed Nuclei (%) [11]: 63%
- Population Tubulin-Different-Phenotype (%) [11]: 77%
- Total Cell Count [11]: 305
- Population Apoptotic (%) [12]: 80%
- Population Fragmented Nuclei (%) [12]: 22%
- Population Healthy Nuclei (%) [12]: 25%
- Population Hoechst High Intensity Objects (%) [12]: 12%
- Population Membrane Permeable-Phenotype (%) [12]: 50%
- Population Mitochondria Different-Phenotype (%) [12]: 83%
- Population Mitotic Cells (%) [12]: 20%
- Population Normal (%) [12]: 87%
- Population Pyknosed Nuclei (%) [12]: 52%
- Population Tubulin-Different-Phenotype (%) [12]: 58%
- Total Cell Count [12]: 116
